Reference: ChEMBL document CHEMBL1146752, “Oxamyl dipeptide caspase inhibitors developed for the treatment of stroke” (Bioorg Med Chem Lett, 2004)
pIC50: −log10 of the molar value.

How the values were obtained:
Rattus norvegicus = species: Rattus norvegicus; assay: Inhibitory activity evaluated against rat Con A embryonic cortical neurons in cellular assay; assay type: functional
SKW 6.4 = assay: Inhibitory activity was evaluated against human SKW 6.4 cell line in cellular assay; assay type: functional, cell-based
Outline: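 Cellular assay (Con A; SKW 6.4 cells) run for 24 h at 37 °C. Read-out is IC50 (µM).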

THP-1 = assay: Inhibitory activity evaluated against human THP-1 cell line in cellular assay; assay type: functional, cell-based
Outline: (§1)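 Human cells (monocytes; THP-1 line) in a caspase-1-dependent cellular assay run for 24 h at 37 °C. Read-out is IC50 (µM).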

Jurkat = assay: Inhibitory activity evaluated against human jurkat cell line in cellular assay; assay type: functional, cell-based
Outline: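 Human Jurkat cells, in an assay where caspase-8 is relevant but other caspases also contribute. Run for 24 h at 37 °C. Read-out is IC50 (µM).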

Homo sapiens [1] = species: Homo sapiens; assay: Inhibitory activity against human monocyte at the concentration of 10 uM; assay type: functional
Outline: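 Human monocyte caspase-1-dependent cellular assay. Compound tested at a single 10 µM concentration. Read-out is percent inhibition.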

Caspase-9 = target: T1, Caspase-9 (Homo sapiens, UniProt P55211); assay: Binding affinity towards human Caspase-9
T1 sequence (P55211 whole entry): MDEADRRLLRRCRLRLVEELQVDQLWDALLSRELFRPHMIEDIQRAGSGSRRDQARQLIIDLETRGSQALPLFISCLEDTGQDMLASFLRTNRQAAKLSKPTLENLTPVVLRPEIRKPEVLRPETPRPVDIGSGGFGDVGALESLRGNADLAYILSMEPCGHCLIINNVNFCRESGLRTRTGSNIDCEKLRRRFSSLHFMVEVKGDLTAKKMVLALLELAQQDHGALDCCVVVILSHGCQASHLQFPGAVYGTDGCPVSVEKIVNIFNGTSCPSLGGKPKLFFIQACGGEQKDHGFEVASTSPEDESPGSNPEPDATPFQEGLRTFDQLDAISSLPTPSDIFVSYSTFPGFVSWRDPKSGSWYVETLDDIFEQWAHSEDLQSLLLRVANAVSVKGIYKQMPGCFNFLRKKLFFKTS

Homo sapiens [2] = species: Homo sapiens; assay: Inhibitory activity against human monocyte; assay type: functional; outline: as §1

SMILES | pIC50 (Rattus norvegicus) | pIC50 (SKW 6.4) | pIC50 (THP-1) | pIC50 (Jurkat) | inhibition at 10 µM (Homo sapiens [1]) [%] | pIC50 (Caspase-9) | pIC50 (Homo sapiens [2])
CC(C)[C@H](NC(=O)C(=O)Nc1ccccn1)C(=O)N[C@@H](CC(=O)O)C(=O)COc1c(F)c(F)cc(F)c1F | 5.03 | 5.66 | 5.84 | 6.85 | – | – | –
CC(C)[C@H](NC(=O)C(=O)Nc1ccc(Cl)c2ccccc12)C(=O)N[C@@H](CC(=O)O)C(=O)COc1c(F)c(F)cc(F)c1F | 6.12 | 5.61 | 6.21 | 7.52 | – | – | –
CC(C)[C@H](NC(=O)C(=O)NCc1ccccc1)C(=O)N[C@@H](CC(=O)O)C(=O)COc1c(F)c(F)cc(F)c1F | 5.82 | 6.04 | 6.24 | 7.11 | – | – | –
CC(C)[C@H](NC(=O)C(=O)Nc1c(Cl)c(Cl)cc(Cl)c1Cl)C(=O)N[C@@H](CC(=O)O)C(=O)COc1c(F)c(F)cc(F)c1F | 6.18 | 6.39 | 5.98 | 6.66 | – | – | –
CC(C)[C@H](NC(=O)C(=O)Nc1ccccc1)C(=O)N[C@@H](CC(=O)O)C(=O)COc1c(F)c(F)cc(F)c1F | 5.82 | 6.03 | 7.15 | 6.37 | – | – | –
CC(C)[C@H](NC(=O)C(=O)NC12CC3CC(CC(C3)C1)C2)C(=O)N[C@@H](CC(=O)O)C(=O)COc1c(F)c(F)cc(F)c1F | 5.46 | 6.14 | 5.75 | 5.75 | – | – | –
CC(C)[C@H](NC(=O)C(=O)NC1CCCc2ccccc21)C(=O)N[C@@H](CC(=O)O)C(=O)COc1c(F)c(F)cc(F)c1F (some centres undefined) | 5.62 | 6.07 | 5.54 | 6.43 | – | – | –
CC(C)C[C@H](NC(=O)COc1cccc2ccccc12)C(=O)N[C@H](C=O)CC(=O)O | – | – | – | – | 17 | 5.57 | –
CC(C)[C@H](NC(=O)C(=O)Nc1c(F)cc(F)c(F)c1F)C(=O)N[C@@H](CC(=O)O)C(=O)COc1c(F)c(F)cc(F)c1F | 5.68 | 6.24 | 6.57 | 6.96 | – | – | –
CCCCCCCNC(=O)C(=O)N[C@H](C(=O)N[C@@H](CC(=O)O)C(=O)COc1c(F)c(F)cc(F)c1F)C(C)C | 5.15 | 5.11 | 5.11 | 5.89 | – | – | –
CC(C)[C@H](NC(=O)C(=O)Nc1cccc2cc3ccccc3cc12)C(=O)N[C@@H](CC(=O)O)C(=O)COc1c(F)c(F)cc(F)c1F | 6.07 | 5.71 | 6.66 | 8.00 | – | – | –
CC(C)C[C@H](NC(=O)CNc1cccc2ccccc12)C(=O)N[C@H](C=O)CC(=O)O | – | – | – | – | 18 | 6.80 | –
CC(C)C[C@H](NC(=O)C(=O)Nc1cccc2ccccc12)C(=O)N[C@H](C=O)CC(=O)O | – | – | – | – | 79 | 6.64 | 5.51
CC(C)[C@H](NC(=O)C(=O)Nc1ccccc1F)C(=O)N[C@@H](CC(=O)O)C(=O)COc1c(F)c(F)cc(F)c1F | 6.01 | 6.30 | 6.17 | 7.01 | – | – | –
COc1cc(CNC(=O)C(=O)N[C@H](C(=O)N[C@@H](CC(=O)O)C(=O)COc2c(F)c(F)cc(F)c2F)C(C)C)cc(OC)c1OC | 5.05 | 4.74 | 5.46 | 5.81 | – | – | –
CC(C)[C@H](NC(=O)C(=O)NC1CCCCC1)C(=O)N[C@@H](CC(=O)O)C(=O)COc1c(F)c(F)cc(F)c1F | 5.21 | 5.75 | 6.14 | 7.22 | – | – | –
CC(C)[C@H](NC(=O)C(=O)Nc1ccc(I)cc1F)C(=O)N[C@@H](CC(=O)O)C(=O)COc1c(F)c(F)cc(F)c1F | 6.15 | 6.82 | 6.39 | 8.00 | – | – | –
CC(C)[C@H](NC(=O)C(=O)NN(c1ccccc1)c1ccccc1)C(=O)N[C@@H](CC(=O)O)C(=O)COc1c(F)c(F)cc(F)c1F | 5.31 | 5.65 | 6.11 | 6.72 | – | – | –
CC(C)[C@H](NC(=O)C(=O)Nc1ccccc1Cl)C(=O)N[C@@H](CC(=O)O)C(=O)COc1c(F)c(F)cc(F)c1F | 6.52 | 6.96 | 6.80 | 7.80 | – | – | –
CC(C)[C@H](NC(=O)C(=O)NN(C(=O)c1ccccc1)c1ccccc1)C(=O)N[C@@H](CC(=O)O)C(=O)COc1c(F)c(F)cc(F)c1F | 5.64 | 5.70 | 6.20 | 7.15 | – | – | –
CC(C)[C@H](NC(=O)C(=O)Nc1ccccc1C(C)(C)C)C(=O)N[C@@H](CC(=O)O)C(=O)COc1c(F)c(F)cc(F)c1F | 5.25 | 6.47 | 5.73 | 8.66 | – | – | –
